Key:
Type in all cases: functional
Mus musculus [1] = assay: Anticonvulsant activity in Swiss mouse assessed as protection against seizures at 300 mg/kg, ip dosed 1 hr before initiation of maximal electroconvulsions by maximal electroshock test
How it was run: (§1)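 Mice were dosed i.p. at a fixed 300 or 100 mg/kg (6 Hz: 100 mg/kg only). Protection was then scored against MES, sc PTZ or 6 Hz seizures at pretreatment times of 0.25, 0.5, 1 and 2 h. Groups were four mice, scored as number protected / number tested. This also gives the time course and time of peak effect.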

Mus musculus [2] = assay: Anticonvulsant activity in Swiss mouse assessed as protection against seizures at 300 mg/kg, ip dosed 0.25 hrs before initiation of maximal electroconvulsions by maximal electroshock test; how it was run: as §1
Mus musculus [3] = assay: Anticonvulsant activity in Swiss mouse assessed as protection against seizures at 300 mg/kg, ip dosed 0.5 hrs before initiation of maximal electroconvulsions by maximal electroshock test; how it was run: as §1
Mus musculus [4] = assay: Anticonvulsant activity in Swiss mouse assessed as protection against seizures at 300 mg/kg, ip dosed 2 hrs before initiation of maximal electroconvulsions by maximal electroshock test; how it was run: as §1
Mus musculus [5] = assay: Anticonvulsant activity in Swiss mouse assessed as protection against seizures at 100 mg/kg, ip dosed 2 hrs before initiation of maximal electroconvulsions by maximal electroshock test; how it was run: as §1
Mus musculus [6] = assay: Anticonvulsant activity in Swiss mouse assessed as protection against seizures at 100 mg/kg, ip dosed 1 hr before initiation of maximal electroconvulsions by maximal electroshock test; how it was run: as §1
Mus musculus [7] = assay: Anticonvulsant activity in Swiss mouse assessed as protection against seizures at 100 mg/kg, ip dosed 0.5 hrs before initiation of maximal electroconvulsions by maximal electroshock test; how it was run: as §1
Mus musculus [8] = assay: Anticonvulsant activity in Swiss mouse assessed as protection against seizures at 100 mg/kg, ip dosed 0.25 hrs before initiation of maximal electroconvulsions by maximal electroshock test; how it was run: as §1

SMILES | Activity (Mus musculus [1]) [%] | Activity (Mus musculus [2]) [%] | Activity (Mus musculus [3]) [%] | Activity (Mus musculus [4]) [%] | Activity (Mus musculus [5]) [%] | Activity (Mus musculus [6]) [%] | Activity (Mus musculus [7]) [%] | Activity (Mus musculus [8]) [%]
CC(C(=O)N1CCN(c2ccccc2Cl)CC1)N1C(=O)CCC1=O (racemic) | 25 | 0 | 0 | 0 | – | – | – | –
CC(C(=O)N1CCN(c2ccc(Cl)cc2)CC1)N1C(=O)CCC1=O (racemic) | 0 | 100 | 100 | 0 | 0 | 0 | 25 | 50
CC(C(=O)N1CCN(c2ccc(C(F)(F)F)cc2)CC1)N1C(=O)CCC1=O (racemic) | 0 | 25 | 25 | 0 | – | – | – | –
Cc1cccc(N2CCN(C(=O)C(C)N3C(=O)CCC3=O)CC2)c1 (racemic) | 0 | 100 | 50 | 0 | 0 | 0 | 0 | 0
COc1cccc(N2CCN(C(=O)C(C)N3C(=O)CCC3=O)CC2)c1 (racemic) | 0 | 75 | 50 | 0 | 0 | 0 | 0 | 25
CC(C(=O)N1CCOCC1)N1C(=O)CCC1=O (racemic) | 0 | 0 | 0 | 0 | – | – | – | –
CCC(C(=O)N1CCN(c2ccccc2Cl)CC1)N1C(=O)CCC1=O (racemic) | 50 | 50 | 25 | 0 | – | – | – | –
CCC(C(=O)N1CCN(c2ccc(Cl)cc2)CC1)N1C(=O)CCC1=O (racemic) | 25 | 0 | 0 | 25 | – | – | – | –
CCC(C(=O)N1CCN(c2ccccc2F)CC1)N1C(=O)CCC1=O (racemic) | 50 | 100 | 100 | 0 | 0 | 0 | 0 | 0
CCC(C(=O)N1CCN(c2cccc(F)c2)CC1)N1C(=O)CCC1=O (racemic) | 75 | 75 | 100 | 0 | 0 | 0 | 0 | 0
CCC(C(=O)N1CCN(c2ccc(F)cc2)CC1)N1C(=O)CCC1=O (racemic) | 25 | 0 | 25 | 0 | – | – | – | –
CCC(C(=O)N1CCN(c2ccccc2C(F)(F)F)CC1)N1C(=O)CCC1=O (racemic) | 0 | 25 | 25 | 0 | – | – | – | –
CCC(C(=O)N1CCN(c2ccc(C(F)(F)F)cc2)CC1)N1C(=O)CCC1=O (racemic) | 0 | 25 | 0 | 0 | – | – | – | –
CCC(C(=O)N1CCN(c2cccc(C)c2)CC1)N1C(=O)CCC1=O (racemic) | 75 | 100 | 100 | 0 | 0 | 0 | 0 | 50
CCC(C(=O)N1CCN(c2cccc(OC)c2)CC1)N1C(=O)CCC1=O (racemic) | 0 | 25 | 0 | 0 | – | – | – | –
CCC(C(=O)N1CCOCC1)N1C(=O)CCC1=O (racemic) | 0 | 0 | 0 | 0 | – | – | – | –

— ChEMBL document CHEMBL3580554, “Design, synthesis, and anticonvulsant activity of new hybrid compounds derived from 2-(2,5-dioxopyrrolidin-1-yl)propanamides and 2-(2,5-dioxopyrrolidin-1-yl)butanamides” (J Med Chem, 2015)
